Measurements: ChEMBL document CHEMBL4706580, “4-Amino-1,2,4-triazole-3-thione-derived Schiff bases as metallo-β-lactamase inhibitors” (Eur J Med Chem, 2020)
Calls of active or inactive are those of the source. The calls are words filed in the database; no cut-off is given here.

What was measured:
[1] = Inhibition of beta-lactamase NDM1 (unknown origin) expressed in Escherichia coli BL21(DE3) using cefotaxime/nitrocefin as substrate by measuring substrate hydrolysis at 100 uM by spectrophotometric analysis
[2] = Inhibition of beta-lactamase NDM1 (unknown origin) expressed in Escherichia coli BL21(DE3) using cefotaxime/nitrocefin as substrate by measuring substrate hydrolysis at 200 uM by spectrophotometric analysis
[3] = Inhibition of beta-lactamase CphA (unknown origin) expressed in Escherichia coli BL21(DE3) using imipenem as substrate by measuring substrate hydrolysis at 100 uM by spectrophotometric analysis
Summary of the method: (§1)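 Enzyme 0.2–0.8 nM in 15 mM cacodylate pH 6.5, no added zinc, pre-incubated 30 min at 21 °C with inhibitor (100 μM screen). Imipenem substrate added from 10 mM stock; hydrolysis at 300 nm, 30 °C. Residual activity vs three uninhibited samples; Ki (1–100 μM inhibitor) by Hanes linearization, competitive model. Triplicate.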

[4] = Inhibition of beta-lactamase VIM2 (unknown origin) expressed in Escherichia coli BL21(DE3) using imipenem as substrate by measuring substrate hydrolysis at 200 uM by spectrophotometric analysis
Summary of the method: (§2)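 Purified enzyme (overproduced in E. coli BL21(DE3), pET-9a; ion-exchange and gel filtration), 1-70 nM final. Reporter substrate 150 μM imipenem, read at 300 nm, 30 °C, 50 mM HEPES pH 7.5. Single-point screen at 100 or 200 μM; Ki from v0/vi vs [I] (0.5–1,000 μM final) assuming competitive inhibition, or Dixon plot. Triplicate.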

[5] = Inhibition of beta-lactamase VIM2 (unknown origin) expressed in Escherichia coli BL21(DE3) using imipenem as substrate by measuring substrate hydrolysis at 100 uM by spectrophotometric analysis; summary of the method: as §2
[6] = Inhibition of beta-lactamase IMP-1 (unknown origin) expressed in Escherichia coli BL21(DE3) using imipenem as substrate by measuring substrate hydrolysis at 100 uM by spectrophotometric analysis; summary of the method: as §2
[7] = Inhibition of beta-lactamase VIM4 (unknown origin) expressed in Escherichia coli BL21(DE3) using imipenem as substrate by measuring substrate hydrolysis by spectrophotometric analysis; summary of the method: as §2
[8] = Inhibition of beta-lactamase L1 (unknown origin) expressed in Escherichia coli BL21(DE3) using nitrocefin as substrate by measuring substrate hydrolysis at 100 uM preincubated for 30 mins by spectrophotometric analysis
Summary of the method: (§3)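 Enzyme 0.2–0.8 nM in 25 mM HEPES pH 7.5 with 50 μM ZnCl2 final, pre-incubated 30 min at 21 °C with inhibitor (100 μM screen). Nitrocefin 100 μM final, read at 482 nm, 30 °C. Residual activity vs three uninhibited samples; Ki (1–100 μM inhibitor) from Hanes linearization, competitive model. Triplicate.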

[9] = Inhibition of beta-lactamase VIM-2 (unknown origin) expressed in Escherichia coli LZ2310 assessed as potentiation of cefoxitin antibacterial activity by measuring cefoxitin induced diameter of inhibition zone at 40 uM incubated for 18 hrs by disk diffusion method (reference value: 14 mm)
Summary of the method: (§4)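 Efflux-deficient E. coli LZ2310 (NorE, MdfA, AcrA knocked out) carrying pLB-II with the cloned MBL gene. Mueller-Hinton, CLSI disk diffusion; antibiotic disks (30 µg cefoxitin for VIM-2, 10 µg ampicillin for VIM-4, 30 µg ceftazidime for NDM-1/IMP-1) loaded with inhibitor in DMSO (≤15 µL). Zone diameter after 18 h, 35 ± 1 °C; DMSO and 220 µg EDTA controls. Triplicate.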

[10] = Inhibition of beta-lactamase VIM4 (unknown origin) expressed in Escherichia coli BL21(DE3) using imipenem as substrate by measuring substrate hydrolysis at 100 uM by spectrophotometric analysis; summary of the method: as §2
[11] = Inhibition of beta-lactamase VIM2 (unknown origin) expressed in Escherichia coli BL21(DE3) using imipenem as substrate by measuring substrate hydrolysis by spectrophotometric analysis; summary of the method: as §2
[12] = Inhibition of beta-lactamase CphA (unknown origin) expressed in Escherichia coli BL21(DE3) using imipenem as substrate by measuring substrate hydrolysis by spectrophotometric analysis; summary of the method: as §1
[13] = Inhibition of beta-lactamase L1 (unknown origin) expressed in Escherichia coli BL21(DE3) using nitrocefin as substrate by measuring substrate hydrolysis at 200 uM preincubated for 30 mins by spectrophotometric analysis
[14] = Inhibition of beta-lactamase L1 (unknown origin) expressed in Escherichia coli BL21(DE3) using nitrocefin as substrate by measuring substrate hydrolysis preincubated for 30 mins by spectrophotometric analysis; summary of the method: as §3
[15] = Inhibition of beta-lactamase IMP-1 (unknown origin) expressed in Escherichia coli BL21(DE3) using imipenem as substrate by measuring substrate hydrolysis at 200 uM by spectrophotometric analysis; summary of the method: as §2
[16] = Inhibition of beta-lactamase NDM1 (unknown origin) expressed in Escherichia coli BL21(DE3) using cefotaxime/nitrocefin as substrate by measuring substrate hydrolysis by spectrophotometric analysis
Summary of the method: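 His-tagged enzyme from E. coli BL21(DE3) pET-15b, affinity-purified, 1-70 nM final. Reporter substrate 120 μM cefotaxime (260 nm) or 100 μM nitrocefin (482 nm), 30 °C, 50 mM HEPES pH 7.5. Inhibitor 0.5–1,000 μM final; competitive Ki from v0/vi vs [I] slope or Dixon plot. Triplicate.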

[17] = Inhibition of beta-lactamase VIM-4 (unknown origin) expressed in Escherichia coli LZ2310 assessed as potentiation of ampicillin antibacterial activity by measuring ampicillin induced diameter of inhibition zone at 40 uM incubated for 18 hrs by disk diffusion method (reference value: 6 mm); summary of the method: as §4

| Structure (SMILES) | inhibition [1] | inhibition [2] | inhibition [3] | inhibition [4] | inhibition [5] | inhibition [6] | inhibition [8] | inhibition zone (IZ) [9] | inhibition [10] | inhibition [13] | inhibition [15] | inhibition zone (IZ) [17] | Ki [7] | Ki [11] | Ki [12] | Ki [14] | Ki [16] |
| --- | --- | --- | --- | --- | --- | --- | --- | --- | --- | --- | --- | --- | --- | --- | --- | --- | --- |
| O=C(O)c1ccccc1/C=N/n1c(Cc2ccccc2)n[nH]c1=S |  | 60% | 51% |  |  | 48% | 59% | 14 mm | 57% |  |  |  |  | 3.2 µM |  |  |  |
| S=c1[nH]nc(-c2ccccc2-c2ccccc2)n1/N=C/c1ccc(OCc2ccccc2)cc1 | 45% |  |  | inactive | inactive | inactive | inactive |  |  | inactive | inactive |  |  |  |  |  |  |
| Oc1ccc(/C=N/n2c(-c3cccc(-c4ccccc4)c3)n[nH]c2=S)c(O)c1 | 65% |  |  |  | 45% | inactive | inactive |  | 65% | inactive | inactive |  |  |  |  |  |  |
| O=C(O)c1cccc(-c2cccc(/C=N/n3c(-c4ccc5ccccc5c4)n[nH]c3=S)c2)c1 |  | 50% |  |  | 30% | inactive | 45% |  |  |  | inactive |  | 2.8 µM |  |  |  |  |
| O=C(O)c1ccccc1/C=N/n1c(-c2cccc(F)c2)n[nH]c1=S |  |  |  | inactive | inactive | inactive | 40% |  | 51% |  | inactive |  |  |  |  |  |  |
| O=C(O)c1ccccc1/C=N/n1c(-c2ccccc2-c2ccccc2)n[nH]c1=S | 32% |  |  | inactive | inactive | inactive | inactive |  | 49% | inactive | inactive |  |  |  |  |  |  |
| Oc1ccc(/C=N/n2c(C(c3ccccc3)c3ccccc3)n[nH]c2=S)c(O)c1 | inactive | inactive |  | inactive | inactive | inactive | inactive |  | 50% | inactive | inactive |  |  |  |  |  |  |
| O=C(O)c1ccccc1/C=N/n1c(-c2cccc3ccccc23)n[nH]c1=S |  |  | 56% |  |  | 35% |  |  | 53% |  |  |  |  | 14.5 µM |  | 1.1 µM | 76 µM |
| Oc1ccc(/C=N/n2c(-c3cc(Cl)cc(Cl)c3)n[nH]c2=S)c(O)c1 | 50% |  |  |  |  | 55% | 40% | 14 mm |  |  |  |  | 4 µM | 3.8 µM |  |  |  |
| O=C(O)c1ccccc1/C=N/n1c(-c2cccc(Br)c2)n[nH]c1=S | inactive | inactive |  |  | 35% | inactive |  |  |  |  | inactive |  | 2 µM |  |  | 3 µM |  |

Continued, in another order:

| inhibition [1] | inhibition [2] | inhibition [3] | inhibition [4] | inhibition [5] | inhibition [6] | inhibition [8] | inhibition zone (IZ) [9] | inhibition [10] | inhibition [13] | inhibition [15] | inhibition zone (IZ) [17] | Structure (SMILES) | Ki [7] | Ki [11] | Ki [12] | Ki [14] | Ki [16] |
| --- | --- | --- | --- | --- | --- | --- | --- | --- | --- | --- | --- | --- | --- | --- | --- | --- | --- |
| inactive | inactive | 35% | inactive | inactive | 37% | 43% |  |  |  |  |  | Cc1ccccc1-c1n[nH]c(=S)n1/N=C/c1ccc(O)cc1 | 1.3 µM |  |  |  |  |
| 32% |  |  |  |  | 34% | inactive |  |  | inactive |  |  | Cc1ccccc1-c1n[nH]c(=S)n1/N=C/c1ccccc1 | 20 µM | 20 µM | 70 µM |  |  |
| inactive | inactive |  | inactive | inactive | 64% | inactive |  | 30% | inactive |  |  | Oc1ccc(/C=N/n2c(Cc3ccc4ccccc4c3)n[nH]c2=S)c(O)c1 |  |  |  |  |  |
| inactive | inactive |  | inactive | inactive | 50% |  |  |  |  |  |  | Oc1ccc(/C=N/n2c(-c3cc(O)ccc3O)n[nH]c2=S)c(O)c1 | 3 µM |  | 5 µM | 15 µM |  |
|  | 60% |  | inactive | inactive |  | inactive |  |  | inactive | 50% |  | Cc1ccccc1-c1n[nH]c(=S)n1/N=C/c1ccccc1C#N | 6.5 µM |  |  |  |  |
|  | 50% | 35% |  |  | 66% | 30% |  |  |  |  |  | Oc1ccc(/C=N/n2c(-c3cccc(Cl)c3)n[nH]c2=S)c(O)c1 | 3 µM |  |  |  |  |
| inactive | inactive |  | inactive | inactive | inactive | inactive |  | 55% | inactive | inactive |  | Oc1ccc(/C=N/n2c(-c3cc4ccccc4[nH]3)n[nH]c2=S)c(O)c1 |  |  |  |  |  |
|  |  |  |  |  | 45% | 51% | 14 mm | 54% |  |  |  | Oc1ccc(/C=N/n2c(CCc3ccccc3)n[nH]c2=S)c(O)c1 |  | 9 µM | 6 µM |  | 168 µM |
| inactive | inactive | 59% | inactive | inactive | 43% | 56% |  |  |  |  | 6 mm | Cc1ccccc1-c1n[nH]c(=S)n1/N=C/c1ccc([N+](=O)[O-])cc1 | 1.4 µM |  |  |  |  |
|  | 60% |  | inactive | inactive | inactive |  |  |  |  | inactive |  | O=C(O)c1ccccc1/C=N/n1c(-c2ccc3ccccc3c2O)n[nH]c1=S | 2 µM |  |  | 0.5 µM |  |
| inactive | inactive |  |  |  | inactive | inactive |  | 55% | inactive | inactive |  | Oc1ccc(/C=N/n2c(-c3ccc4ccccc4c3)n[nH]c2=S)c(O)c1 |  |  |  |  |  |
|  |  |  |  |  | 54% | 46% | 14 mm |  |  |  | 6 mm | Oc1ccc(/C=N/n2c(-c3ccccc3)n[nH]c2=S)c(O)c1 | 1.7 µM |  | 26 µM |  |  |
| inactive | inactive |  | inactive | inactive | 47% |  |  | 32% |  |  |  | Cc1ccccc1-c1n[nH]c(=S)n1/N=C/c1cc(O)ccc1[N+](=O)[O-] |  |  | 9 µM | 16 µM |  |
